An excerpt weighted towards active compounds, which were near 2.1% of everything screened.
SUMO Mot1 rescue: SUMOylation pathway inhibition by Mot1-301 growth rescue. S. cerevisiae Mot1-301 growth rescue, ATP luminescence, 38.5C; percent above DMSO median, 100 means doubled. growth rescue, % at 18.8 µM. 320,000 tested, 1% active;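 active = every valid replicate shows activation above 250% relative to neutral control wells; inactive = the rest, any valid replicate at or below 250%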;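 note: OY570 slx delta 5 strain wells were the positive control but not used for scaling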
APOBEC3A inh: blocks human APOBEC3A ssDNA deamination; 330,000 tested, 0.41% active; recombinant A3A, FAM/TAMRA ssDNA deamination fluorescence; inhibition, % at 20 µM;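 active = at least 40% inhibition at 20 µM here, with at most 30% in a related deaminase screen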;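 note: plate controls were A3A with DMSO for no effect and wells lacking A3A enzyme for full effect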
Target sequence (P31941 whole entry, looked up): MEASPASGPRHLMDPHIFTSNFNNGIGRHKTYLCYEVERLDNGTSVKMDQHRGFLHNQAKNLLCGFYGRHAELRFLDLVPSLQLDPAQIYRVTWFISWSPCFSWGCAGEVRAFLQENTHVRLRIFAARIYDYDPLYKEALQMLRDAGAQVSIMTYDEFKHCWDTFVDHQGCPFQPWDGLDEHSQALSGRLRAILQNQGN
ASAP1 inh: ASAP1 ArfGAP inhibition; Q9ULH1; ASAP1-stimulated ARF1 GTP hydrolysis, GDP FP detection; inhibition, % at 16.5 µM; 360,000 tested, 0.19% active; AID 624377; in the data active = inhibition above about 25%;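 note: 0% = vehicle with enzyme and substrate and 100% = no enzyme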
Statin myotox sup: suppressors of simvastatin-induced myotoxicity in C2C12 myotubes | ATP luminescence, 48 h; scaled: DMSO 0, geranylgeraniol control 100 | rescue of ATP level, % at 7.49 µM | 330,000 tested, 0.78% active;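 active = mean ATP rescue above about 67%, or every replicate alone reaching that limit, limit read from the data, passing the limit was not always enough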;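 note: myotubes were challenged with 10 µM simvastatin during compound exposure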
ARFGAP1 inhibitor: inhibitors of rat ARFGAP1; Q62848; Arfgap1-stimulated ARF1 GTP hydrolysis, GDP FP detection; 360,000 tested, 0.26% active; inhibition, % at 16.5 µM;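 active = inhibition above a per-plate limit, mean inhibition of low control wells plus 3 SD, cut at about 25% in these data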;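 note: 0% = DMSO wells with enzyme and 100% = wells lacking Arfgap1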
Target sequence (Q62848 1-136 limits assumed): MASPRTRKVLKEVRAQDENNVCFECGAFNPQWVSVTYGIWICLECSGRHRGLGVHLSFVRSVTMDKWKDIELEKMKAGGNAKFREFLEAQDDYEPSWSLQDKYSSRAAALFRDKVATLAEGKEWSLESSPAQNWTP
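Material: rat Arfgap1 GAP domain (His6, aa 1-136), purified enzyme. Also added: human ARF1(Δ1-17)-GTP substrate. Compound dosing: 16.5 µM single point, 1.26% DMSO. Timing: enzyme reaction 120 min at 25 °C after 20 min preincubation. Signal: GDP detection by fluorescence polarization. Read-out basis: percent inhibition of GAP-stimulated GDP formation, scaled between DMSO and no-Arfgap1 medians.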
A3G deaminase: blocks human APOBEC3G single-stranded DNA deamination | Q9HC16 | recombinant A3G, ssDNA deamination FAM/TAMRA fluorescence | inhibition, % at 20 µM | 330,000 tested, 0.28% active | AID 493012;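 active = inhibition of at least 40% at 20 µM, with no more than 30% in the related APOBEC3A deaminase screen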;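 note: plate controls were DMSO wells with A3G for no effect and wells lacking A3G enzyme for full effect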
* = called active by the depositor; . = no result given.

SMILES | SUMO Mot1 rescue | APOBEC3A inh | ASAP1 inh | Statin myotox sup | ARFGAP1 inhibitor | A3G deaminase
COCC(=O)Nc1ccc2c(c1)[C@H]1C[C@@H](CC(=O)NCc3ccccc3)O[C@@H](CO)[C@H]1O2 | . | . | . | 0 | . | .
Cc1cc(N)c(NC2=CC(=O)CC(C)(C)C2)cc1C | . | -4 | -8 | 138* | -3 | -4
COc1ccc(N=Cc2c(O)[nH]c3ccccc23)cc1 | 32 | -4 | 11 | 16 | -4 | -6
CN1CCN(CC(=O)N2CCn3c4c(c5cc(C6CCCCC6)ccc53)CCCC42)CC1 (stereo not given) | 500* | -7 | . | . | . | -4
CCCCOc1nc2ccccc2nc1C(C#N)C(=O)NC1CCCCC1 (stereo not given) | -1 | -8 | -1 | 108* | -2 | -7
COCC#Cc1ccc2c(c1)O[C@H](CN(C)C(=O)Nc1ccccc1F)[C@H](C)CN([C@@H](C)CO)S2(=O)=O | . | . | . | 16 | . | .
O=C1N/C(=C/c2cccn2-c2ccc(F)cc2)C(=O)N1Cc1ccccc1F | 5 | -3 | 11 | . | 10 | 1
C(=N\Nc1nc(-c2cccnc2)nc2ccccc12)/c1ccccc1 | -1 | -5 | 2 | . | 10 | -6
O=C(O)C1CCC(=O)N(C2CC2)C1c1ccccc1 (stereo not given) | . | -2 | 13 | 107* | 1 | -1
CC(C)NC(=O)N1C[C@@H]2[C@H](c3ccccc31)[C@H](CO)N2Cc1ccccc1 | . | . | . | -12 | . | .
C[C@@H]1CN([C@@H](C)CO)C(=O)Cc2cc(NC(=O)Nc3ccc4c(c3)OCO4)ccc2O[C@H]1CN(C)CC1CCCCC1 | . | . | . | 6 | . | .
CCCN1CCN(C(=O)Cn2ncc3c([nH]c4ccc(C)cc43)c2=O)CC1 | 9 | -3 | -7 | -1 | 15 | -2
Cc1c(-c2c(C#N)c(N)nc3c2CCCCCC3)cnn1C | 26 | -2 | -1 | . | 16 | -3
CC(C)Oc1ccc(C(=O)NCc2ccco2)cc1 | 2 | -6 | -15 | 127* | 1 | -7
N#C/C(=C\c1ccc(O)c(O)c1)C(=O)NCCc1ccccc1 | 274* | -5 | -5 | 2 | -1 | -4
Cc1ccc(N2N=C(C(=O)O)CCC2=O)cc1Cl | 116 | -1 | -14 | 124* | -8 | -4
CS(=O)(=O)N1CCC(C(=O)N2CCN(c3ccccc3F)CC2)CC1 | 310* | 1 | 2 | . | -5 | -4
Cc1noc(C)c1S(=O)(=O)Nc1ccc2c(c1)CC(=O)N([C@H](C)CO)C[C@@H](C)[C@@H](CN(C)C(=O)Nc1cccc3ccccc13)O2 | . | . | . | 29 | . | .
CC(=O)N(C)C[C@H]1Oc2cc(C#Cc3ccncc3)ccc2S(=O)(=O)N([C@H](C)CO)C[C@@H]1C | . | . | . | -3 | . | .
COc1cc(CC(=O)Nc2ccc(N3CCOCC3)cc2)cc(OC)c1OC | 3 | -4 | -14 | . | 0 | -5
O=c1[nH]c2ccc(NC(=S)Nc3ccc(Cl)cc3Cl)cc2[nH]1 | -5 | 0 | 4 | 139* | -5 | -9
Cc1ccc(CSCC2Nc3ccc(C(=O)N4CCN(c5cccc(C)c5)C(C)C4)cc3NC2=O)cc1 (stereo not given) | -4 | -23 | . | . | . | 46*
c1ccc(COc2ccc(OCCN3CCCCC3)cc2)cc1 | 445* | -1 | 4 | . | 10 | -8
Cc1c(Cl)cccc1NC(=S)N=Nc1c(O)n(CN2CCOCC2)c2ccccc12 | 365* | 0 | . | . | . | -1
COc1ccc(S(=O)(=O)Nc2ccc3c(c2)C(=O)N([C@@H](C)CO)C[C@@H](C)[C@H](CN(C)C(=O)c2ccccc2)OCCCC[C@@H](C)O3)cc1 | . | . | . | 113* | . | .
SMILES | SUMO Mot1 rescue | APOBEC3A inh | ASAP1 inh | Statin myotox sup | ARFGAP1 inhibitor | A3G deaminase
CCC(=O)Nc1ccc2c(c1)C(=O)N(C)[C@@H]1CC[C@H](CC(=O)NCCc3ccccc3)O[C@@H]1CO2 | . | . | . | -1 | . | .
COc1ccc(S(=O)(=O)Nc2ccc3c(c2)C(=O)N([C@H](C)CO)C[C@H](C)[C@H](CN(C)Cc2ccc(Cl)c(Cl)c2)OCCCC[C@@H](C)O3)cc1 | . | . | . | 79* | . | .
CC(C)CC#Cc1ccc2c(c1)O[C@@H](CN(C)Cc1ccccn1)[C@H](C)CN([C@@H](C)CO)S2(=O)=O | . | . | . | -48 | . | .
CCN(CC)S(=O)(=O)c1ccc(N2CCOCC2)c(NC(=O)COc2ccccc2C#N)c1 | -11 | 4 | 37* | -7 | 9 | 4
Cc1cccnc1NC(=S)Nc1ccc(F)cc1F | 9 | 2 | 8 | . | 1 | -4
CCC(C)Sc1ccc([C@@H]2[C@@H]3C(=O)N(CC)C(=O)[C@@H]3[C@]3(C(=O)OC)CCCCN23)cc1OC (stereo not given in full) | 7 | 0 | 8 | 138* | -4 | 1
O=C(Nc1ccc(F)cc1)NC1CCN(Cc2nnnn2Cc2ccco2)CC1 | -9 | 8 | -1 | 95* | 14 | 1
C/C(NCc1cccnc1)=C(\C#N)C(=O)NCc1ccccc1 | -19 | -1 | 22 | 104* | -1 | -2
O=C(N[C@H]1CC[C@@H](CCNS(=O)(=O)c2ccccc2)O[C@@H]1CO)c1cccnc1 | . | . | . | 0 | . | .
CC1(C)C(=O)Nc2ccccc2N1C(=O)CN1C(=O)NC(CCc2ccccc2)C1=O (stereo not given) | 345* | 6 | 10 | . | 2 | -7
COCc1[nH]nc2c1C(c1ccsc1)C(C#N)=C(N)O2 (stereo not given) | -5 | -1 | 3 | . | -17 | -3
CSCC[C@H](NC(=O)[C@H](Cc1ccccc1)n1c(=O)[nH]c2ccccc2c1=O)C(=O)N1CCC[C@@H]1C(=O)O | 735* | 1 | -5 | 3 | -1 | 2
O=C(COC(=O)CNC(=O)c1ccco1)NCCN1C(=O)CSC1=O | 320* | -5 | -1 | -1 | -7 | -5
Cc1cccn2c(=O)c(C=O)c(N3CC(C)OC(C)C3)nc12 (stereo not given) | 108 | 1 | 6 | . | 4 | -2
CCCC1CC(CCc2ccccc2)OS(=O)(=O)N1 (stereo not given) | 26 | -2 | 7 | 95* | -7 | -2
COC(=O)[C@@]12CCCCN1[C@H](c1ccc(-c3cccc(Cl)c3)c(OC)c1)[C@@H]1C(=O)N(C)C(=O)[C@@H]12 | 6 | 0 | 1 | 137* | 4 | -1
Cc1cc(C(=O)Nc2cccc3c2O[C@@H](CN(C)Cc2ccc(Oc4ccccc4)cc2)[C@H](C)CN([C@H](C)CO)C3=O)n(C)n1 | . | . | . | -19 | . | .
O=C(O)c1ccccc1C(=O)NCc1ccc(F)cc1 | 50 | -4 | 3 | -2 | -5 | -9
COc1c2c(nc3occc13)C(CC=C(C)C)(OC)C(O)CC2 (stereo not given) | -1 | -1 | -5 | 78* | 4 | -4
CCOC(=O)c1c(/N=C/C2C(=O)CC(C)(C)CC2=O)sc2c1CCCC2 | -8 | -3 | -1 | -13 | 8 | -4
